In ChEMBL document CHEMBL1138780, “Synthesis and conformational analysis of a non-amidine factor Xa inhibitor that incorporates 5-methyl-4,5,6,7-tetrahydrothiazolo[5,4-c]pyridine as S4 binding element” (J Med Chem, 2004):

How the values were obtained:
Coagulation factor X = Coagulation factor X (Homo sapiens, UniProt P00742); experiment: Inhibitory concentration against Coagulation factor X
Rattus norvegicus = species: Rattus norvegicus; experiment: Anticoagulant activity in vitro was evaluated by prolongation rate of prothrombin time; type: functional
[1] = Anticoagulant activity in vitro was evaluated with plasma clotting time doubling concentration for prothrombin time; type: functional, Homo sapiens
Prothrombin = Prothrombin (Homo sapiens, UniProt P00734); experiment: Concentration required to inhibit thrombin activity by 50%
[2] = target: Coagulation factor X (Rattus norvegicus) (UniProt Q63207); experiment: Ex-vivo inhibitory activity against factor Xa of rat blood after 1 hr of peroral administration of 30 mg/kg; type: organism-based; design: dose 30 mg/kg; conditions: at 30 mg/kg
Coagulation factor X (Rattus norvegicus), sequence (Q63207 41-180 limits assumed): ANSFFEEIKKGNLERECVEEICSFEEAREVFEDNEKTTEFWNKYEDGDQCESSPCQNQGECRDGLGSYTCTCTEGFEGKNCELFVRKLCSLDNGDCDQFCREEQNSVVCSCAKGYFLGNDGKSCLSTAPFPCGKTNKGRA
Coagulation factor X (Rattus norvegicus), sequence (Q63207 232-482 limits assumed): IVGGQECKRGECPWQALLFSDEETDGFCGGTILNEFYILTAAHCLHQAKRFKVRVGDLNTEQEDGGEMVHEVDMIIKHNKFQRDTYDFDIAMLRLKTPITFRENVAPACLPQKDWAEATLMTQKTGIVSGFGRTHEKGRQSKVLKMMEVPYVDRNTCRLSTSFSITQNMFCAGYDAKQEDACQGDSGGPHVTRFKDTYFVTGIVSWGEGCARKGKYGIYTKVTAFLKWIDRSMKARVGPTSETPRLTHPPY
Summary of the method: (§1)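 Fasted male Wistar rats received compound orally by stomach tube in 0.5% methylcellulose; controls got vehicle. Under halothane anesthesia, citrated blood was drawn at the stated time and platelet-poor plasma prepared. Plasma anti-fXa activity was measured chromogenically in Tris/NaCl/BSA buffer, pH 7.4, as 1 − sample OD/min ÷ control OD/min.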

[3] = target: Coagulation factor X (Rattus norvegicus) (UniProt Q63207); experiment: Ex-vivo inhibitory activity against factor Xa of rat blood after 3h of peroral administration of 30 mg/kg; type: organism-based; design: dose 30 mg/kg; conditions: at 30 mg/kg; summary of the method: as §1
[4] = target: Coagulation factor X (Rattus norvegicus) (UniProt Q63207); experiment: Ex-vivo inhibitory activity against factor Xa of rat blood after 6 hr of peroral administration of 30 mg/kg; type: organism-based; design: dose 30 mg/kg; conditions: at 30 mg/kg; summary of the method: as §1

Coagulation factor X, sequence (P00742 41-179 limits assumed): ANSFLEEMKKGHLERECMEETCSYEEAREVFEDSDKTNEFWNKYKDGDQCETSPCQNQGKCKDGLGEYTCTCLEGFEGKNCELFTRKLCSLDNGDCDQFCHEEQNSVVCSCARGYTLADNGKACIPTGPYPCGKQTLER
Coagulation factor X, sequence (P00742 235-488 limits assumed): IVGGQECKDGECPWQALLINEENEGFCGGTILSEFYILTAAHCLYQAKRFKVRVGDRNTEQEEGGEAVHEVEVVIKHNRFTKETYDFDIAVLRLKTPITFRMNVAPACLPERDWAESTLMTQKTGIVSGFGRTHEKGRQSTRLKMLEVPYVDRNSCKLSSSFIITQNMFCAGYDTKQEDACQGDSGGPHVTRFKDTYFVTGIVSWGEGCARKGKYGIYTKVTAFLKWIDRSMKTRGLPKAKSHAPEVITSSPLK

Row | Structure (SMILES) | IC50 (Coagulation factor X) | Anticoagulant activity (Rattus norvegicus) | Anticoagulant activity [1] | further results
1 | O=C(c1ccc2c(n1)CCNC2)N1CCN(S(=O)(=O)c2ccc3cc(Cl)ccc3c2)CC1 | 920 nM | – | – | –
2 | CN1CCc2sc(C(=O)N3CCN(S(=O)(=O)c4ccc5cc(Cl)ccc5c4)CC3)cc2C1 | 190 nM | – | – | –
3 | O=C(c1cc2c(s1)CNCC2)N1CCN(S(=O)(=O)c2ccc3cc(Cl)ccc3c2)CC1 | 160 nM | – | – | –
4 | O=C(c1cc2c([nH]1)CCNC2)N1CCN(S(=O)(=O)c2ccc3cc(Cl)ccc3c2)CC1 | 6200 nM | – | – | –
5 | O=C(c1ccc2c(c1)CCNC2)N1CCN(S(=O)(=O)c2ccc3cc(Cl)ccc3c2)CC1 | 640 nM | – | – | –
6 | CN1CCc2nc(C(=O)N3CCN(S(=O)(=O)c4ccc5cc(Cl)ccc5c4)CC3)ccc2C1 | 2200 nM | – | – | –
7 | NC(=O)C1CN(S(=O)(=O)c2ccc3cc(Cl)ccc3c2)CCN1C(=O)c1nc2c(s1)CNCC2 (configuration not stated) | 83 nM | 28.8 µM | 9.7 µM | –
8 | CN1CCc2nc(C(=O)N3CCN(S(=O)(=O)c4ccc5cc(Cl)ccc5c4)CC3)sc2C1 | – | 10 µM | 6 µM | IC50 (Prothrombin): 560 nM
9 | CC(C)N1CCc2nc(C(=O)N3CCN(S(=O)(=O)c4ccc5cc(Cl)ccc5c4)CC3C(N)=O)sc2C1 (configuration not stated) | 80 nM | 17.5 µM | 6.6 µM | –
10 | CN1CCc2nc(C(=O)N3CCN(S(=O)(=O)c4ccc5cc(Cl)ccc5c4)CC3C(N)=O)sc2C1 (configuration not stated) | – | 14 µM | 4.4 µM | IC50 (Prothrombin): 1000 nM; inhibition [2]: 67.4%; inhibition [3]: 55.8%; inhibition [4]: 24.7%
11 | CN1CCc2sc(C(=O)N3CCN(S(=O)(=O)c4ccc5cc(Cl)ccc5c4)CC3)nc2C1 | 210 nM | – | – | –
12 | O=C(c1cc2c(s1)CCNC2)N1CCN(S(=O)(=O)c2ccc3cc(Cl)ccc3c2)CC1 | 270 nM | – | – | –
13 | CCN1CCc2nc(C(=O)N3CCN(S(=O)(=O)c4ccc5cc(Cl)ccc5c4)CC3C(N)=O)sc2C1 (configuration not stated) | 110 nM | 14.6 µM | 7.2 µM | –
14 | CN1CCc2[nH]c(C(=O)N3CCN(S(=O)(=O)c4ccc5cc(Cl)ccc5c4)CC3)cc2C1 | 320 nM | – | – | –
15 | O=C(c1nc2c(s1)CNCC2)N1CCN(S(=O)(=O)c2ccc3cc(Cl)ccc3c2)CC1 | – | 16.1 µM | 11.2 µM | IC50 (Prothrombin): 2900 nM
16 | CN1CCc2cc(C(=O)N3CCN(S(=O)(=O)c4ccc5cc(Cl)ccc5c4)CC3)sc2C1 | 105 nM | – | – | –
17 | CN1CCc2cc(C(=O)N3CCN(S(=O)(=O)c4ccc5cc(Cl)ccc5c4)CC3)oc2C1 | 550 nM | – | – | –
